Assay results reported in ChEMBL document CHEMBL1128374, “Preparation and in vitro activities of ethers of [D-serine]8-cyclosporin” (J Med Chem, 1995).
In brackets after ≈: the same amount, converted by molar mass.

Experiments:
Format in all cases: functional
Mus musculus [1] = species: Mus musculus; test: In vitro efficacy to suppress lymphocyte proliferation as measured by the incorporation of a labeled precursor ([3H]- thymidine) into DNA in Mixed Lymphocyte reaction (MLR).
Procedure, shortened: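 Cells from spleens of female CBA mice aged 8–10 weeks (ca. 5 x 10^5). Compounds made up at 20 mg/mL in 9:1 (v/v) ethanol/Tween 80, then diluted in saline before adding to medium. Four concentrations per compound across 1.8–1000 ng/mL, in triplicate cultures. IC50 is the calculated concentration giving 50% inhibition of proliferation. Cyclosporin A run in parallel as control.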

Mus musculus [2] = species: Mus musculus; test: In vitro inhibition of interleukin-2 (IL-2) production induced by stimulating lymphocytes derived from mouse spleens with the […]; conditions: Spleen
Procedure, shortened: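 Compounds added with concanavalin A to the primary culture; supernatants collected at 48 h. IL-2 content measured by growth of IL-2-dependent CTLL cells, read as tritiated thymidine incorporation after 48 h. IC50 determined, with cyclosporin A run in parallel.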

Mus musculus [3] = species: Mus musculus; test: In vitro efficacy on humoral immune response by Mishell-Dutton assay (MD).
Procedure, shortened: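 Spleen lymphocytes from female OF1 mice (ca. 10 x 10^6) cultured 3 days with sheep erythrocytes (ca. 30 x 10^6) and test compound. Cells then plated on agar with fresh erythrocytes; plaques form by complement lysis. Read-out is the count of antibody-producing plaque-forming cells. Cyclosporin A run in parallel.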

SMILES | IC50 (Mus musculus [2]) | IC50 (Mus musculus [3]) | IC50 (Mus musculus [1])
C/C=C/C[C@@H](C)[C@@H](O)[C@H]1C(=O)N[C@@H](CC)C(=O)N(C)CC(=O)N(C)[C@@H](CC(C)C)C(=O)N[C@@H](C(C)C)C(=O)N(C)[C@@H](CC(C)C)C(=O)N[C@@H](C)C(=O)N[C@H](COCCN)C(=O)N(C)[C@@H](CC(C)C)C(=O)N(C)[C@@H](CC(C)C)C(=O)N(C)[C@@H](C(C)C)C(=O)N1C | 0.38 µg/mL (≈ 0.301 µM) | 0.095 µg/mL (≈ 0.0753 µM) | 0.22 µg/mL (≈ 0.174 µM)
C/C=C/C[C@@H](C)[C@@H](O)[C@H]1C(=O)N[C@@H](CC)C(=O)N(C)CC(=O)N(C)[C@@H](CC(C)C)C(=O)N[C@@H](C(C)C)C(=O)N(C)[C@@H](CC(C)C)C(=O)N[C@@H](C)C(=O)N[C@H](COC/C=C/CO)C(=O)N(C)[C@@H](CC(C)C)C(=O)N(C)[C@@H](CC(C)C)C(=O)N(C)[C@@H](C(C)C)C(=O)N1C | – | 0.036 µg/mL (≈ 0.0279 µM) | 0.07 µg/mL (≈ 0.0543 µM)
C/C=C/C[C@@H](C)[C@@H](O)[C@H]1C(=O)N[C@@H](CC)C(=O)N(C)CC(=O)N(C)[C@@H](CC(C)C)C(=O)N[C@@H](C(C)C)C(=O)N(C)[C@@H](CC(C)C)C(=O)N[C@@H](C)C(=O)N[C@H](COCC#N)C(=O)N(C)[C@@H](CC(C)C)C(=O)N(C)[C@@H](CC(C)C)C(=O)N(C)[C@@H](C(C)C)C(=O)N1C | – | 0.023 µg/mL (≈ 0.0183 µM) | 0.01 µg/mL (≈ 0.00795 µM)
C/C=C/C[C@@H](C)[C@@H](O)[C@H]1C(=O)N[C@@H](CC)C(=O)N(C)CC(=O)N(C)[C@@H](CC(C)C)C(=O)N[C@@H](C(C)C)C(=O)N(C)[C@@H](CC(C)C)C(=O)N[C@@H](C)C(=O)N[C@H](COCCOCCOCCO)C(=O)N(C)[C@@H](CC(C)C)C(=O)N(C)[C@@H](CC(C)C)C(=O)N(C)[C@@H](C(C)C)C(=O)N1C | – | 0.1 µg/mL (≈ 0.074 µM) | 0.47 µg/mL (≈ 0.348 µM)
C/C=C/C[C@@H](C)[C@@H](O)[C@H]1C(=O)N[C@@H](CC)C(=O)N(C)CC(=O)N(C)[C@@H](CC(C)C)C(=O)N[C@@H](C(C)C)C(=O)N(C)[C@@H](CC(C)C)C(=O)N[C@@H](C)C(=O)N2CCCC[C@@H]2C(=O)N(C)[C@@H](CC(C)C)C(=O)N(C)[C@@H](CC(C)C)C(=O)N(C)[C@@H](C(C)C)C(=O)N1C | – | – | 0.029 µg/mL (≈ 0.0233 µM)
C/C=C/C[C@@H](C)[C@@H](O)[C@H]1C(=O)N[C@@H](CC)C(=O)N(C)CC(=O)N(C)[C@@H](CC(C)C)C(=O)N[C@@H](C(C)C)C(=O)N(C)[C@@H](CC(C)C)C(=O)N[C@@H](C)C(=O)N2CCOC[C@@H]2C(=O)N(C)[C@@H](CC(C)C)C(=O)N(C)[C@@H](CC(C)C)C(=O)N(C)[C@@H](C(C)C)C(=O)N1C | 0.003 µg/mL (≈ 0.00241 µM) | – | 0.006 µg/mL (≈ 0.00482 µM)
C/C=C/C[C@@H](C)[C@@H](O)[C@H]1C(=O)N[C@@H](CC)C(=O)N(C)CC(=O)N(C)[C@@H](CC(C)C)C(=O)N[C@@H](C(C)C)C(=O)N(C)[C@@H](CC(C)C)C(=O)N[C@@H](C)C(=O)N2COC[C@@H]2C(=O)N(C)[C@@H](CC(C)C)C(=O)N(C)[C@@H](CC(C)C)C(=O)N(C)[C@@H](C(C)C)C(=O)N1C | – | – | 0.118 µg/mL (≈ 0.0959 µM)

Further lines, with some results ahead:

IC50 (Mus musculus [2]) | IC50 (Mus musculus [3]) | SMILES | IC50 (Mus musculus [1])
0.07 µg/mL (≈ 0.0549 µM) | 0.063 µg/mL (≈ 0.0494 µM) | C/C=C/C[C@@H](C)[C@@H](O)[C@H]1C(=O)N[C@@H](CC)C(=O)N(C)CC(=O)N(C)[C@@H](CC(C)C)C(=O)N[C@@H](C(C)C)C(=O)N(C)[C@@H](CC(C)C)C(=O)N[C@@H](C)C(=O)N[C@H](COCC(N)=O)C(=O)N(C)[C@@H](CC(C)C)C(=O)N(C)[C@@H](CC(C)C)C(=O)N(C)[C@@H](C(C)C)C(=O)N1C | 0.064 µg/mL (≈ 0.0502 µM)
– | 0.09 µg/mL (≈ 0.0697 µM) | C/C=C/C[C@@H](C)[C@@H](O)[C@H]1C(=O)N[C@@H](CC)C(=O)N(C)CC(=O)N(C)[C@@H](CC(C)C)C(=O)N[C@@H](C(C)C)C(=O)N(C)[C@@H](CC(C)C)C(=O)N[C@@H](C)C(=O)N[C@H](COCCCCO)C(=O)N(C)[C@@H](CC(C)C)C(=O)N(C)[C@@H](CC(C)C)C(=O)N(C)[C@@H](C(C)C)C(=O)N1C | 0.094 µg/mL (≈ 0.0728 µM)
– | 0.078 µg/mL (≈ 0.0604 µM) | C/C=C/C[C@@H](C)[C@@H](O)[C@H]1C(=O)N[C@@H](CC)C(=O)N(C)CC(=O)N(C)[C@@H](CC(C)C)C(=O)N[C@@H](C(C)C)C(=O)N(C)[C@@H](CC(C)C)C(=O)N[C@@H](C)C(=O)N[C@H](COCC(C)(C)O)C(=O)N(C)[C@@H](CC(C)C)C(=O)N(C)[C@@H](CC(C)C)C(=O)N(C)[C@@H](C(C)C)C(=O)N1C | 0.05 µg/mL (≈ 0.0387 µM)
– | 0.078 µg/mL (≈ 0.0572 µM) | C/C=C/C[C@@H](C)[C@@H](O)[C@H]1C(=O)N[C@@H](CC)C(=O)N(C)CC(=O)N(C)[C@@H](CC(C)C)C(=O)N[C@@H](C(C)C)C(=O)N(C)[C@@H](CC(C)C)C(=O)N[C@@H](C)C(=O)N[C@H](COCCOCC(=O)OC(C)C)C(=O)N(C)[C@@H](CC(C)C)C(=O)N(C)[C@@H](CC(C)C)C(=O)N(C)[C@@H](C(C)C)C(=O)N1C | 0.05 µg/mL (≈ 0.0367 µM)
